Screens (PubChem BioAssay)
TNAP inh hi DEA = inhibitors of human TNAP at high phosphate acceptor concentration. P05186. purified TNAP, CDP-star luminescence, 1 M DEA. inhibition, % at 20 µM. actives 0.03% (n = 200,000);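 active = over 50% inhibition of tissue-nonspecific alkaline phosphatase at 20 µM in the single-dose screen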
Target sequence (P05186 whole entry, looked up): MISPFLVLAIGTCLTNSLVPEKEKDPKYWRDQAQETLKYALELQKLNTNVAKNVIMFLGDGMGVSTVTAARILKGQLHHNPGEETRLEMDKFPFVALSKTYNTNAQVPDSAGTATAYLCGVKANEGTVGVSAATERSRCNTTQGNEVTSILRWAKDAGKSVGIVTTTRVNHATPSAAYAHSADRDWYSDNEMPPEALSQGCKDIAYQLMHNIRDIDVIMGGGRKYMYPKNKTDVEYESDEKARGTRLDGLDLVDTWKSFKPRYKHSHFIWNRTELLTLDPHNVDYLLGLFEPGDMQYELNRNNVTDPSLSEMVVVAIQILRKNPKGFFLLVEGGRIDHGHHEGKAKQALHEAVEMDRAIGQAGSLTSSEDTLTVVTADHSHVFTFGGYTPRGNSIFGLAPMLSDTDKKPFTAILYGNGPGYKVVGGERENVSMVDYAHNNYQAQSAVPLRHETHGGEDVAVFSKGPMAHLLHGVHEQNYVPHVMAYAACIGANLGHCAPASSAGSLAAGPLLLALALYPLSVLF
CHT block = human CHT choline transport inhibition | Q9GZV3 | CHT-expressing cells, membrane potential dye, choline response; stronger effect = lower value | B-score at 10 µM | actives 0.86% (n = 310,000);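 active = B-score over 3 SD under the library average, and starting fluorescence ratio not unusually high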;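 note: choline stimulus applied at its EC90 after an EC20 pre-addition; B-score computed on integrated fluorescence ratio after choline addition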
CHT allo act = human CHT allosteric activation. CHT-expressing cells, membrane potential dye, choline EC20; stronger effect = higher value; LV-AA mutant CHT in HEK293 cells. actives 0.49% (n = 310,000). B-score at 10 µM;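 active = initial fluorescence not abnormally high and integrated response B-score, plate-corrected, over 3 SD above library mean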
TNAP act hi DEA = activators of human TNAP at high phosphate acceptor concentration; purified TNAP, CDP-star luminescence, 1 M DEA, 30 min; stronger effect = higher value; 0 = EDTA background, 1 = DMSO-only activity; 200,000 tested, under 10 active; activation factor at 20 µM; AID 1136; P05186;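 active = activation factor at least 2 at 20 µM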
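Assay system: human TNAP; Input: enzyme diluted 1/800 final; Reagent: CDP-star luminogenic substrate at 100 µM final; Timing: 30 min, room temperature; Signal: luminescence; Evaluation: TNAP activation factor scaled between EDTA and DMSO control wells.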
ABCB6 inh MLPCN = human ABCB6 transporter inhibition; Q9NP58; K562-ABCB6 porphyrin accumulation, flow cytometry, 1 h; stronger effect = lower value; fluorescence ratio to DMSO, % at 10 µM; actives 0.19% (n = 360,000);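 active = fluorescence ratio to DMSO below 75%, the collection mean minus 3 SD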;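 note: signal is porphyrin accumulated inside mitochondria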
TNAP inh noacc = inhibitors of human TNAP without phosphate acceptor. P05186. AID 1012. inhibition, % at 20 µM. actives 0.26% (n = 200,000). purified TNAP, CDP-star luminescence, 30 min;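 active = tissue-nonspecific alkaline phosphatase inhibition above about 50% at 20 µM in the single-dose screen, limit read from the data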
CHT act confirm = confirmation of human choline transporter (CHT) activators. shares compounds with CHT allo act. CHT-expressing cells, membrane potential dye fluorescence (FDSS); % of choline EC20–EC90 response window; HEK293 expressing CHT LV-AA mutant; choline added at its EC20. activation, % at 10 µM. actives 91% (n = 2,500);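 active = primary screen active, with duplicate mean activation above negative control mean plus 3 SD, cut at about 11% in these data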
HEK293 MP dye = activity in parental HEK293 cells lacking CHT; shares compounds with CHT allo act; membrane potential dye fluorescence (FDSS); measured after EC20 choline addition; ratio readout change at 10 µM, hits read low; actives 62% (n = 2,500); AID 623908;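 active = duplicate-averaged ratio beyond 3 SD from buffer wells, up or down, though filed actives are nearly all decreases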
Numbers stand for hits; – = inactive; ? = inconclusive; · = no result given. An excerpt weighted towards active compounds, which were near 1.4% of everything screened.

SMILES	TNAP inh hi DEA	CHT block	CHT allo act	TNAP act hi DEA	ABCB6 inh MLPCN	TNAP inh noacc	CHT act confirm	HEK293 MP dye
CCc1ccc(N(C(=O)c2csnn2)C(C(=O)NC(C)(C)C)c2ccncc2)cc1 (configuration not stated)	–	–	–	–	–	–	·	·
OC[C@@H]1CN(Cc2ccco2)C[C@H](n2cnc3c(NCc4ccncc4)ncnc32)O1	·	·	·	·	–	·	·	·
O=C(O)CC1=C(O)C(=O)N(c2ccccc2)C1c1ccc(Cl)cc1 (configuration not stated)	–	–	–	–	–	–	·	·
O=C(N=c1ccn(-c2nc3ccccc3nc2NS(=O)(=O)c2ccccc2)cc1)c1cccs1	–	–	–	–	–	–	·	·
N#Cc1cc2c(=O)n3ccccc3nc2n(Cc2cccnc2)c1=O	·	–	6.9	·	–	·	48	-44
Cc1ccccc1Nc1c(-c2cccnc2)nc2ccccn12	·	–	7.5	·	?	·	50	-51
Cc1ccccc1NC(=S)N(Cc1cccnc1)Cc1ccccc1Cl	–	–	–	–	–	–	·	·
CCN1CCN(c2cc3c(cc2F)c(=O)c(C(=O)O)cn3C2CC2)CC1	–	–	8.7	–	–	–	54	-58
CSc1nc(Cl)c(Cc2ccc(OC(C)C)cc2)c(N(C)C)n1	–	–	–	–	–	–	·	·
Cn1c(SCC(=O)OCC(=O)c2ccccc2)nnc1-c1cccs1	–	–	–	–	–	–	·	·
NC(=O)CC(NC(=O)c1ccc(Br)cc1)c1ccc(NC2CCCCCCC2)c([N+](=O)[O-])c1 (configuration not stated)	·	–	–	·	–	·	·	·
C[C@H]1CCCCO[C@@H](CN(C)C(=O)NC2CCCCC2)[C@@H](C)CN([C@@H](C)CO)C(=O)c2cc(NC(=O)Cc3ccccc3)ccc2O1	·	·	·	·	–	·	·	·
CC(NCc1cc(Br)ccc1OCC(N)=O)C12CC3CC(CC(C3)C1)C2 (configuration not stated)	·	–	10.8	·	–	·	23.4	–
CCCn1c(CN2CCN(C(=O)OCC)CC2)nc2cc(NC(=O)CC)ccc21	·	–	–	·	–	·	9.8	–
CN=Cc1c(NC)nc2c(C)cccn2c1=O	–	–	9.27	–	–	–	43.2	-27.5
COc1ccc(-c2nc3n(c2C)CCC3)cc1	·	–	6.4	·	–	·	57	-63
CCn1c(Sc2ccc([N+](=O)[O-])cn2)nnc1-c1ccco1	–	–	–	–	–	–	·	·
c1cc(-c2sc(-c3ccncc3)c(-c3ccncc3)c2-c2ccncc2)ccn1	·	–	–	·	–	·	59	-47
CCCCCC(=O)Nc1c2c(nc3ccccc13)CCC2	·	–	–	·	–	·	·	·
COc1ccc(CC(=O)NCc2cccc(Cl)c2)cc1S(=O)(=O)N1CCOCC1	·	·	·	·	–	·	·	·
Cc1cccn2c(Nc3ccccc3)c(-c3ccccn3)nc12	–	–	–	–	–	–	40.7	-24.6
Cc1cccc2nc(-c3cccnc3)c(Nc3ccccc3)n12	–	–	12	–	–	–	28	-29
O=c1c2ccccc2n(CC(O)CN2CCOCC2)c2ccccc12 (configuration not stated)	·	–	–	·	–	·	11	–
Cc1cc(N2CCOCC2)c2c(N)c(C)cc(C)c2n1	–	–	12	–	–	–	58	-78
COc1ccc(N2CCN(c3ncnc4scc(-c5ccc(C)cc5)c34)CC2)cc1	·	–	–	·	–	·	·	·
SMILES	TNAP inh hi DEA	CHT block	CHT allo act	TNAP act hi DEA	ABCB6 inh MLPCN	TNAP inh noacc	CHT act confirm	HEK293 MP dye
Cc1ccc(N2CC(C(=O)N3CCN(Cc4ccc5c(c4)OCO5)CC3)CC2=O)cc1 (configuration not stated)	·	–	–	·	–	·	·	·
CCOc1ccccc1-n1c(SCC(=O)Nc2nccs2)nnc1-c1ccoc1C	–	–	–	–	–	–	–	–
Cc1cc(C)c2[nH]c(=O)c(C(c3nnnn3CC3CCCO3)N3CCCC(C)C3)cc2c1 (configuration not stated)	–	–	7.3	–	–	–	–	–
CCCc1n(CC)c2ccccc2[n+]1CC(O)COC1CCCCC1 (configuration not stated)	–	–	7	–	–	–	40	–
Cn1c(CN2CCN(C(=O)c3ccccc3Cl)CC2)nc2cc([N+](=O)[O-])ccc21	–	–	–	–	–	–	·	·
COc1ccccc1N1CCN(CCCCNC(=O)c2ccc3ccccc3c2)CC1	·	–	7.6	·	–	·	36	-21
CN(C)CCCNc1c2c(nc3ccccc13)CCC2	·	–	–	·	–	·	62.2	-65.9
COc1ccc(CCn2c(=N)c(C(=O)NC3CCCCC3)cc3c(=O)n4ccccc4nc32)cc1	·	–	–	·	–	·	43	-48
Cc1cc(C)c(S(=O)(=O)Cc2ccccc2)c(Cl)n1	·	–	–	·	–	·	·	·
COc1ccccc1CN1CCC(CNS(=O)(=O)c2cc(-c3onc(C)c3C)ccc2OC)CC1	·	–	–	·	–	·	39	-48
C#CCOc1ccccc1CNc1ccccc1	–	–	–	–	–	–	·	·
CC(C)N1CCC(N2CCN(Cc3cc(F)ccc3-n3cccn3)CC2CCO)CC1 (configuration not stated)	–	–	–	–	–	–	73.3	-54.6
C/C(CCC(C)C)=N\Nc1cc(C)c2ccccc2n1	–	–	7.4	–	–	–	52	–
COc1ncccc1-c1nnn(-c2ccc(Cl)nc2)n1	–	–	–	–	–	–	48.3	-40.8
COc1ccc(OC)c(S(=O)(=O)N/N=C\c2cn(CC(N)=O)c3ccccc23)c1	·	–	–	·	–	·	·	·
CC[n+]1c(/C=C(/C)SC)sc2ccccc21	–	–	6.9	–	–	–	59	-24
COc1ccc(CN2CCc3c([nH]c4ccccc34)C2)c(OC)c1C	·	–	–	·	–	·	32.1	–
CCCSc1nc2cc(OC)c(OC)cc2c(=N)n1CCCN1CCOCC1	–	–	6.51	–	–	–	53.4	-39.6
COc1ccc(C2=NC(C)(C)Cc3cc(OC)c(OC)cc32)cc1	·	–	8.28	·	–	·	66.8	-84
C[N+](C)(C)CC(=O)N1CCN(c2ccc3ccccc3n2)CC1	·	–	8.73	·	–	·	78.6	-62.9
CCCn1ncc(CN2CCN(Cc3ccc(C)o3)C(CCO)C2)c1C (configuration not stated)	·	–	–	·	–	·	·	·
CCC(C)[C@H](N)C(=O)NC[C@H]1CC[C@H](C(=O)N[C@@H](Cc2ccccc2)C(=O)O)CC1 (some centres not stated)	·	–	–	·	–	·	·	·
O=C(NCCCN1CCN(CCCNC(=O)c2cccc(Cl)c2)CC1)c1cccc(Cl)c1	–	–	–	–	–	–	28	–
CCc1cccc(CC)c1-n1c(SCC(=O)N2CCc3ccccc3C2)nnc1-c1cccnc1	–	–	–	–	–	–	–	–
CCCNc1ncnc2nc[nH]c12	–	–	–	–	–	–	·	·
